Measurements taken from ChEMBL document CHEMBL1121717, “Tetrahydro-2-benzoxepins: a novel family of hypotensives” (1981).
The source made the active and inactive calls. The rule behind the calls is not given here.

Experiments:
[1] = test system: Rattus norvegicus; test: Oral hypotensive activity of compound was tested in conscious rats after oral administration at 50 mg/Kg dose; -49/-52; type: functional, organism-based
[2] = test system: Felis catus; test: Effect of compound on sympathetic nerve activity was measured in baroreceptor denervated cats at time 20min, after iv administration of 1.0 mg/kg; type: functional
How it was run: (§1)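 Cats of either sex anesthetized i.p. with sodium diallylbarbituric acid (60 mg/kg) plus urethane (240 mg/kg), placed in stereotaxic frame, tracheal tube inserted; femoral artery cannulated for arterial pressure, femoral vein for drug. Sympathetic activity recorded from preganglionic splanchnic nerve. 1.0 mg/kg iv; n = 6 treated, n = 8 vehicle; MAP, HR and % SNA (0 min = 100) read at 0–60 min; mean ± error.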

[3] = test system: Felis catus; test: Effect of compound on blood pressure was measured in baroreceptor denervated cats at time 40min, after iv administration of 1.0 mg/kg; type: functional; how it was run: as §1
[4] = test system: Rattus norvegicus; test: Oral hypotensive activity of compound was tested in conscious rats after oral administration at 5 mg/Kg dose; -24/-9; type: functional, organism-based
[5] = test system: Felis catus; test: Effect of compound on sympathetic nerve activity was measured in baroreceptor denervated cats at time 40min, after iv administration of 1.0 mg/kg; type: functional; how it was run: as §1
[6] = test system: Felis catus; test: Effect of compound on blood pressure was measured in baroreceptor denervated cats at time 5min, after iv administration of 1.0 mg/kg; type: functional; how it was run: as §1
[7] = test system: Felis catus; test: Effect of compound on sympathetic nerve activity was measured in baroreceptor denervated cats at time 0min, after iv administration of 1.0 mg/kg; type: functional; how it was run: as §1
[8] = test system: Felis catus; test: Effect of compound on heart rate was measured in baroreceptor denervated cats at time 20min, after iv administration of 1.0 mg/kg; type: functional; how it was run: as §1
[9] = test system: Felis catus; test: Effect of compound on sympathetic nerve activity was measured in baroreceptor denervated cats at time 10min, after iv administration of 1.0 mg/kg; type: functional; how it was run: as §1
[10] = test system: Felis catus; test: Effect of compound on sympathetic nerve activity was measured in baroreceptor denervated cats at time 5min, after iv administration of 1.0 mg/kg; type: functional; how it was run: as §1
[11] = test system: Felis catus; test: Effect of compound on sympathetic nerve activity was measured in baroreceptor denervated cats at time 60min, after iv administration of 1.0 mg/kg; type: functional; how it was run: as §1
[12] = test system: Felis catus; test: Effect of compound on heart rate was measured in baroreceptor denervated cats at time 60min, after iv administration of 1.0 mg/kg; type: functional; how it was run: as §1
[13] = test system: Felis catus; test: Effect of compound on blood pressure was measured in baroreceptor denervated cats at time 10min, after iv administration of 1.0 mg/kg; type: functional; how it was run: as §1
[14] = test system: Felis catus; test: Effect of compound on heart rate was measured in baroreceptor denervated cats at time 0min, after iv administration of 1.0 mg/kg; type: functional; how it was run: as §1
[15] = test system: Felis catus; test: Effect of compound on blood pressure was measured in baroreceptor denervated cats at time 0 min, after iv administration of 1.0 mg/kg; type: functional; how it was run: as §1
[16] = test system: Felis catus; test: Effect of compound on heart rate was measured in baroreceptor denervated cats at time 5min, after iv administration of 1.0 mg/kg; type: functional; how it was run: as §1
[17] = test system: Felis catus; test: Effect of compound on blood pressure was measured in baroreceptor denervated cats at time 20min, after iv administration of 1.0 mg/kg; type: functional; how it was run: as §1
[18] = test system: Felis catus; test: Effect of compound on blood pressure was measured in baroreceptor denervated cats at time 60min, after iv administration of 1.0 mg/kg; type: functional; how it was run: as §1
[19] = test system: Felis catus; test: Effect of compound on heart rate was measured in baroreceptor denervated cats at time 10min, after iv administration of 1.0 mg/kg; type: functional; how it was run: as §1
[20] = test system: Felis catus; test: Effect of compound on heart rate was measured in baroreceptor denervated cats at time 40min, after iv administration of 1.0 mg/kg; type: functional; how it was run: as §1

For `COc1cc2c(cc1OC)C(CCN1CCN(c3ccc(F)cc3)CC1)OCCC2.Cl` (stereo not given), the Delta blood pressure [1] was “Active”, the SNA [2] was 86% and the MAP [3] was 107. For the same compound, the Delta blood pressure [4] was “Active”, the SNA [5] was 88% and the MAP [6] was 75. It also gave an SNA [7] of 100%, an HR [8] of 230 and an SNA [9] of 76%. The SNA [10] was 72%, the SNA [11] was 96% and the HR [12] was 232. It also gave an MAP [13] of 85, an HR [14] of 229 and an MAP [15] of 131. For the same compound, the HR [16] was 229, the MAP [17] was 95 and the MAP [18] was 109. It also gave an HR [19] of 230 and an HR [20] of 231.
